Measurements published in the RNAGym collection of RNA variant scans (doi:10.1126/science.aae0568).
Variants at the floor of the assay were thinned out.

B1: tRNA (parent)
chain: GUUCCGUUGGCGUAAUGGUAACGCGUCUCCCUCCUAAGGAGAAGACUGCGGGUUCGAGUCCCGUACGGAACG

Variants of: B1
Assay: yeast fitness relative to wild type (ratio to wild type); higher = fitter; tRNA-Arg(CCU), competitive growth, 37 C, YPD
In short: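 Variants of the tRNA-Arg(CCU) gene were chemically synthesised with a 3% per-site mutation rate across 69 sites and placed at the native genomic locus in Saccharomyces cerevisiae. Six parallel replicates of the pooled strains were competed in YPD at 37°C for 24 hours, and gene amplicons from the start and end populations were read by 100-nucleotide paired-end sequencing. Darwinian fitness relative to wild type was derived from changes in genotype frequencies. Genotypes required ≥ 100 starting reads, and estimates < 0.5 were set to 0.5.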

Compared with GUUCCGUUGGCGUAAUGGUAGCGCGUCUCCCUCCUAAGGAGAAGCCUGCGGGUUCGAGUCCCGUAUGGAACG [A21G A45C C66U], GUUCCGUUGGCGUAAUGGUAGUGUGUCUCCCUCCUAUGGAGAAGGGUGCGGGUUCGAGUCCCGUACGCAACG [A21G C22U C24U A37U A45G C46G G68C] is lower in yeast fitness: 0.555 for the first, ≤ 0.5 for the second.

Compared with GUUCCGUUGGCGUAAUGGUAGUGCGUCUCGCUCCUAAGGAGAAGACUGCGAGUUCGAGUCCCGUACGGAACG [A21G C22U C30G G51A], GUUCCGUUGGCGUAAUGGUAGUGCGUCUCCCUCCUGAGGAGAAGACUGCGGGCUCGCGUCCCGUACGGUACG [A21G C22U A36G U53C A57C A69U] is lower in yeast fitness: 0.538 for the first, ≤ 0.5 for the second.

First: GUUCCGUUGGCGUAAUGGUAGCGCGUCUCCCUCCUAAGGAGAAGACUGCGGGUUCGAGUCCCGUACGGAUCG [A21G A70U]
Second: GUUCCGUUGGCGUAAUGGUAGUGGCUCUCCCACUUAAGCAGAAGGCUGCGGGUUCGAGUCCCGUACGGAACG [A21G C22U C24G G25C U32A C34U G39C A45G]
The yeast fitness of the first is higher: 1 for the first, ≤ 0.5 for the second.

First: GUUCCGUUGGCGUAAUGGUAGCGCGUCUCCCUCCUAAGGAGAAGUCUGCGGGUUCGAGUCCCGUUCGGAACG [A21G A45U A65U]
Second: GUUCCGUUGGCGUAAUGGUAGAGCGUCUCCCUCCUAAGGAGAAGACUGCGGGUUAGAGUCCCGUACCGAACG [A21G C22A C55A G67C]
The yeast fitness of the first is higher: 0.674 for the first, ≤ 0.5 for the second.

First: GUUCCGUUGGCGUAAUGGUAGUGCGUCUGCCUCCUAAGGAGAAGCCUGCGGGUUCGAGUCCCGUACGGAACG [A21G C22U C29G A45C]
Second: GUUCCGUUGGCGUAAUGGUAGCGCGUCUCCCUCCUAAGGAGAAGACUGCGGGUUCGAGUCCCGUACGGCACG [A21G A69C]
The yeast fitness of the first is lower: 0.515 for the first, 0.932 for the second.

First: GUUCCGUUGGCGUAAUGGUAGGGCGUCUGCCUCCUAAGGAGAAGACUGCGGGUUCGAGUCCCGUACGGAACG [A21G C22G C29G]
Second: GUUCCGUUGGCGUAAUGGUAGUGCGUCUCCCUCCUAAGGAGAAGACUGCGGGUUUGAGUCCCGUACGGAACG [A21G C22U C55U]
The yeast fitness of the first is lower: ≤ 0.5 for the first, 0.567 for the second.

Going from GUUCCGUUGGCGUAAUGGUAGCGCGUCUCCCUCCUAAGGAGAAGGCUGCGGGUUCGAGUCCCGUACGGAACG [A21G A45G] to GUUCCGUUGGCGUAAUGGUAGCGCGUCUCCCUCCUAAGGAGAAGCCUGCGGGUUCGAGUCCCGUACGGAACG [A21G A45C], the yeast fitness falls from 0.91 to 0.89.

Compared with GUUCCGUUGGCGUAAUGGUAGCGCGUCUCCCUCCUAAGGAGAAGUCUGCGGGUUCGAGUCCCGUACGGAACG [A21G A45U], GUUCCGUUGGCGUAAUGGUAGUGCGUCUCCCUCCUAAGGAGACGACUGCGGGUUCGAGUCCCGUACGGAACG [A21G C22U A43C] is lower in yeast fitness: 0.902 for the first, 0.57 for the second.

Compared with GUUCCGUUGGCGUAAUGGUAGUGCGUCUCCCUCCUAAGGAGAAGACUGCGGGUUCGAGUCCCCUACGGCACG [A21G C22U G63C A69C], GUUCCGUUGGCGUAAUGGUAGUGCGUCUCCCUCCUAAGGAGAAGACUGCGGGUUCGAGUCCCGUACGGAUCG [A21G C22U A70U] is higher in yeast fitness: 0.524 for the first, 0.619 for the second.

Compared with GUUCCGUUGGCGUAAUGGUAGAGCGUCUCCCUCCUAAGGAGAAGACUGCGGGUUCAAGUCCCGUACGGAACG [A21G C22A G56A], GUUCCGUUGGCGUAAUGGUAGCGCGUCUCCCUCCUAAGGAGAAGCCUGCGGGUUCGAGCCCCGUACGGAACG [A21G A45C U59C] is lower in yeast fitness: 0.763 for the first, 0.732 for the second.

Compared with GUUCCGUUGGCGUAAUGGUAGCGCGUCUCCCUCCUAAGGAGAAGACUGCGGGUUCGGGUCCCGUACGGAACG [A21G A57G], GUUCCGUUGGCGUAAUGGUAGCGCGUCUCCCUCCUAAGGAGAAGACUGCGGGUUCGUGUCCCGUACGGAACG [A21G A57U] is higher in yeast fitness: 0.875 for the first, 0.97 for the second.

GUUCCGUUGGCGUAAUGGUAGUGCGUCUCCCUCCUAAGGAGUAGACUGCGGGUUCGAGUCCCGUACGGUACG [A21G C22U A42U A69U] and GUUCCGUUGGCGUAAUGGUAGUGCGUCUCCCUCCUAAGGAGAAGACUGCGGGUUCGAGUACCGUACGGAACG [A21G C22U C60A] cannot be ordered by yeast fitness: ≤ 0.5 for the first, ≤ 0.5 for the second.

First: GUUCCGUUGGCGUAAUGGUAGAGCGUCUCCCUCCUAAGGAGAAGACUGCGGGUUCGAGUCCCGUACGGAACG [A21G C22A]
Second: GUUCCGUUGGCGUAAUGGUAGUGCGUCUCCCUCCUAAGGAGAAGACUGCGGGUUCGAGUCCCGUACGGAACG [A21G C22U]
The yeast fitness of the first is higher: 0.834 for the first, 0.683 for the second.

First: GUUCCGUUGGCGUAAUGGUAGUGCGUCUCCCUCCUAAGGACAAGACUGCGGGUUCGAGUCCCGUACGGAACG [A21G C22U G41C]
Second: GUUCCGUUGGCGUAAUGGUAGCGCGUCUCCCUCCUAAGGAGAAGUCUGCGGGUUCGAGUCCCGUACGGUACG [A21G A45U A69U]
The yeast fitness of the first is lower: 0.66 for the first, 1.07 for the second.

Compared with GUUCCGUUGGCGUAAUGGUAGCGCGUCUCCCUCCUAAGGAGAAGGCUGCGGGUUCGAGUCCCGUACAGAACG [A21G A45G G67A], GUUCCGUUGGCGUAAUGGUAGUGCGUCUCCCUCCUAAGGAGAAGACUGCGGGUUCGAGUCCCGUAUGCAACG [A21G C22U C66U G68C] is lower in yeast fitness: 1 for the first, ≤ 0.5 for the second.

Compared with GUUCCGUUGGCGUAAUGGUAGCGCGUCUCCCUCCUAAGGAGAAGGGUGCGGGUUCGAGUCCCGUACGGAACG [A21G A45G C46G], GUUCCGUUGGCGUAAUGGUAGUGCGUCUCCCUCCUAAGGAGAAGACUGCGGGUUCGAGUCCCGUACAGAACG [A21G C22U G67A] is lower in yeast fitness: 0.802 for the first, 0.575 for the second.

Compared with GUUCCGUUGGCGUAAUGGUAGCGCGUCUCCCUCCUAAGGAGAAGACUGCGGGUUCGAGUCCCGUUCGGAACG [A21G A65U], GUUCCGUUGGCGUAAUGGUAGCGCGUCUCCCUCCUAAGGAGAAGACUGCGGGUUCGAGUCCCGUCCGGAACG [A21G A65C] is higher in yeast fitness: 0.848 for the first, 0.924 for the second.

First: GUUCCGUUGGCGUAAUGGUAGCGCGUCUCCCUCCUAAGGAGAAGGCUGCGGGUUCGAGUCCCGUCCGGAACG [A21G A45G A65C]
Second: GUUCCGUUGGCGUAAUGGUAGGGCGUCUCCCUCCGCAGGAGAAGACUGCGGGUUCGAGUCCCGUACGGAACG [A21G C22G U35G A36C]
The yeast fitness of the first is higher: 0.977 for the first, 0.746 for the second.

Compared with GUUCCGUUGGCGUAAUGGUAGUGCGUCUCCCCACUAGGGAGAAGACUGCGGGUUCGCGUCCCGUACGGAACG [A21G C22U U32C C33A A37G A57C], GUUCCGUUGGCGUAAUGGUAGUGCGUCUCCCUCCUAAGGAGAAGCCUGCGGGUUCGAGUCCCGUACGGAACG [A21G C22U A45C] is higher in yeast fitness: ≤ 0.5 for the first, 0.539 for the second.
